# Screens deposited in PubChem by several laboratories.
# SENP8 block-1: SENP8 protease inhibition; inhibition, % at 10 µM; 330,000 compounds, 1.2% hits; Q96LD8; purified SENP8, Z-RLRGG-aminoluciferin cleavage, luminescence; in the data active = inhibition above about 50%
# Target sequence (Q96LD8 whole entry, looked up): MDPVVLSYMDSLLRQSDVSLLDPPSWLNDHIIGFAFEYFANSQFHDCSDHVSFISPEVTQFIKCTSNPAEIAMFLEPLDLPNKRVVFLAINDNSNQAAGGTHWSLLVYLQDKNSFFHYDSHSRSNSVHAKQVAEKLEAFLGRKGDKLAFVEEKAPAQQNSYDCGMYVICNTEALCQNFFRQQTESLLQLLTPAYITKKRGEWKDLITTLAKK
# SENP6 inh: blocks the human protease SENP6; inhibition, % at 10 µM; 330,000 compounds, 1.8% hits; Recombinant SENP6 catalytic domain, aminoluciferin luminescence;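 active = inhibition above about 50% at the single tested dose, limit read from the data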;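 note: plate controls were DMSO wells with enzyme for no effect and DMSO wells lacking enzyme for full effect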
# SENP8 block-2: blocks human SENP8 cleavage of Nedd8 substrate | AID 602440 | inhibition, % at 20 µM | 360,000 compounds, 0.64% hits | recombinant SENP8, Nedd8 substrate fluorescence; in the data active = inhibition mostly above about 40%, no sharp cut-off; inactive = mostly below about 27%
# SENP7 inh: SENP7 protease inhibition. AID 434973. recombinant SENP7, Z-RLRGG-aminoluciferin luminescence, 40 min. inhibition, % at 5 µM. 330,000 compounds, 1.5% hits. Q9BQF6;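 active = inhibition above about 50% at the single test dose, limit read from the data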;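 note: plate controls were DMSO with enzyme for no effect and no enzyme buffer wells for full effect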
# Platelet DG rel: modulates dense granule release in human platelets; human platelet-rich plasma, SFLLRN dense granule ATP release, luminescence; inhibition, %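 (compounds screened at 7.5 µM in platelet-rich plasma)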; 300,000 compounds, 0.22% hits; AID 1663;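 active = mean replicate score, as percent of positive control, at or above 50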
# SENP1 FRET inh: SENP1 (human) catalytic domain inhibition | recombinant SENP1 catalytic domain, CyPet-SUMO1-YPet FRET cleavage | inhibition, % at 10 µM | 360,000 compounds, 0.21% hits;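 active = inhibition at least 30% at 10 µM, raw YFP signal under a set limit, fluorescence ratio 0.5 to 1.5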;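 note: 0% = enzyme with DMSO and 100% = no enzyme wells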
# Target sequence (Q9P0U3 419-644 limits assumed): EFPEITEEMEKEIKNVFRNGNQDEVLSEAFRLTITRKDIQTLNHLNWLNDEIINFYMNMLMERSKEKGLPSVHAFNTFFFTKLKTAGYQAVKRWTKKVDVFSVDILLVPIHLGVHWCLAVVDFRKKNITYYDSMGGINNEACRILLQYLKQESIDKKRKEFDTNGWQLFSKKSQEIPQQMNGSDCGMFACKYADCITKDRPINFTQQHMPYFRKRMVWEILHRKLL
#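 Test system: recombinant human SENP1 catalytic domain, His6-tagged / Medium: pH 8 Tris buffer with EDTA, NaCl, BME, BSA, NP40, catalase / Also added: SUMO1 FRET substrate flanked by Cypet and Ypet, 25 nM / Times: 50 min reaction at room temperature / Signal: FRET, CFP and YFP emission / Control set: no-enzyme low control and enzyme-plus-DMSO high control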
# * hit, by the source's call; i = inactive; . = no result shown; ! = not confirmed by another sample. Rows were chosen to be rich in hits. Some 2.6% of all compounds tested hit in one or more screens of this group.
SMILES,SENP8 block-1,SENP6 inh,SENP8 block-2,SENP7 inh,Platelet DG rel,SENP1 FRET inh
Cc1ccc(-n2c(N)c(C#N)c(-c3ccc(Cl)cc3)c(C#N)c2=O)cc1,0,-16,-99,-4,75*,-3
O=C(COC(=O)c1cnccn1)c1ccc(OC(=O)c2ccccc2)cc1,0,15,21,7,-1,16
Cc1ccc(S(=O)(=O)NC2CCCC2)cc1C,-2,-6,25,-8,.,1
Nc1ccc(N2CCN(c3ccc(F)cc3)CC2)cc1,-3,-22,18,0,-2,3
COc1ccccc1C(=O)Nc1nc2ccccc2s1,97*,100*,-171,100*,73*,1
COc1ccc(/C=N/Nc2cc(C)nc(N)n2)cc1,-7,-23,5,3,30,0
COc1ccc(S(=O)(=O)N2CCN(CC(=O)Nc3c(C)n[nH]c3C)CC2)cc1OC,7,3,14,12,.,0
Cc1cccc(NC(=O)Nc2cccc3ccccc23)c1,-1,-7,-117,-5,-8,2
Cc1ccccc1/C=C1\Oc2ccccc2C1=O,63*,78*,-27,51*,.,-3
Oc1ccc(/C=N/NC(=S)Nc2cccnc2)c(O)c1O,.,.,56*,.,8,-11
O=[N+]([O-])c1c(Nc2cccc(O)c2)cc(Cl)c2nonc12,1,10,26,-1,60*,1
O=C(CNC(=O)c1ccccc1)N/N=C/c1cccs1,-6,8,19,1,-4,0
O=C(Nc1cccc2nsnc12)c1cccs1,16,58*!,-288,50*!,3,1
Cc1ccc(S(=O)(=O)N(C)C)cc1NC(=S)Nc1cccc2ccccc12,84*,90*,-313,56*,11,-20
CCOc1cccc(C(=O)NNC(=O)C2C3C=CC(C3)C2C(=O)O)c1 (stereo unspecified),8,-3,2,-4,-4,2
COc1ccc2c(c1)CC/C2=N\OC(=O)c1ccccc1OC,42,68*,25,67*,1,1
S=C(Nc1ccccc1)c1nc2ccccc2s1,48,-17,-12,67*,2,2
O=C(c1ccccc1)c1ccc(O)c(O)c1O,.,.,47*,.,.,0
CCOC(=O)c1cc2cc([N+](=O)[O-])cc(OC)c2oc1=O,11,-5,17,2,2,2
CCCC(=Nc1ccccc1)C1=C(O)C(C(=O)OC)C(C)(C)CC1=O (stereo unspecified),-7,-22,12,2,-1,6
Cc1cc(SCC(=O)NC2CC2)nc2ccccc12,-6,-6,-1,-7,.,-1
COc1ccc(NC(=O)/C(C#N)=C\c2ccc(N3CCOCC3)o2)cc1,4,-1,45*,16,4,-26
C=CCn1c(O)c(N=NC(=S)Nc2cccc(C)c2)c2ccccc21,-3,10,42*,-3,5,3
Nc1nn2c(-c3ccccc3)cc(=O)[nH]c2c1N=Nc1ccc(O)cc1,-2,12,63*,7,2,3
COC(=O)CNC(=O)c1ccc(F)cc1,1,-7,-3,12,-15,3
SMILES,SENP8 block-1,SENP6 inh,SENP8 block-2,SENP7 inh,Platelet DG rel,SENP1 FRET inh
O=C1C(=NO)CCc2ccccc21,.,.,42*,.,.,-31
CC(C)(C)C(Cn1ccnc1)NC(=O)c1ccc2nc(C3CC3)oc2c1 (stereo unspecified),-10,-7,-3,12,58*,1
COc1ccccc1-n1cc(-c2ccc(Cl)cc2)[nH]c1=O,-4,5,7,9,105*,1
CC(=O)Nc1ccc(-c2cn3cc(C)ccc3n2)cc1,-19,3,-276,-5,9,1
Cc1ccccc1C(=O)/C(C#N)=N/Nc1c(C)n(C)n(-c2ccccc2)c1=O,.,.,24,.,15,1
O=C(c1ccccc1)N1CCC(CC2CC(c3cccc(Br)c3)=NO2)(C(=O)NCC2CCCCC2)CC1 (stereo unspecified),-11,-19,50*,-10,-4,1
O=C(O)c1cccc(N2C(=O)/C(=C/c3ccc([N+](=O)[O-])cc3)C=C2c2ccccc2)c1,1,20,30,-3,-7,32*
O=C(CS(=O)(=O)c1ccccc1)Nc1ncc([N+](=O)[O-])s1,6,-2,2,1,8,-15
O=C(CC(=O)NC1CCCCC1)N/N=C/c1ccccc1[N+](=O)[O-],1,-5,5,5,4,-1
O=c1[nH]c(/C(Cl)=C/c2c(F)cccc2Cl)nc2cc(Cl)ccc12,-12,-10,4,-2,3,-6
O=C(NCCCn1ccnc1)c1cccc(Br)c1,1,13,6,-2,-5,-1
COC(=O)C1(C(=O)OC)Cc2ccccc2N(S(=O)(=O)c2ccc(C)cc2)C1CC(C)=O (stereo unspecified),.,.,24,.,.,-1
N/C(=N\OC(=O)COc1ccc(Cl)cc1Cl)c1ccccn1,87*,73*,8,90*,8,2
NC(=S)N=Nc1c(O)n(CCCl)c2ccc(Br)cc12,-5,-26,50*,-4,-7,4
CC(C)C1C(C#N)=C(N)Oc2n[nH]c(-c3ccccc3)c21 (stereo unspecified),-2,1,8,-1,11,1
CC(=O)N(C1=C(O)c2ccccc2C(=O)C1=O)C1CCCCC1,5,3,19,8,3,-3
CC(=O)N1CC2(c3ccccc3)CN(C(C)=O)CC(c3ccccc3)(C1)C2=O,1,70*,16,0,-1,1
O=c1c(N=Nc2ccc(O)cc2)c(-c2ccccc2)[nH]n1-c1ccc([N+](=O)[O-])cc1,6,3,56*,4,7,25
COc1ccc(OC)cc1,5,-4,37,1,.,3
COC(=O)/C(N=Nc1cccc(C(F)(F)F)c1)=C(\C)O,-3,0,49*,3,7,0
CC(C)NC(=O)C(c1ccc(F)cc1)N(Cc1ccco1)C(=O)CCC(=O)Nc1ccccn1 (stereo unspecified),-1,-11,5,-4,12,-2
CCN(CC)CCC(=O)Nc1cccc2c1C(=O)c1ccccc1C2=O,5,0,39,10,-4,62*
O=C(O)c1ccc(N/N=C/c2cccc3cccnc23)cc1,30,54*,-86,31,4,-38
CCOC(=O)C1=CN(Cc2cccc(Br)c2)S(=O)(=O)N(CC)C1C (stereo unspecified),.,.,-5,6,.,1
CCOc1ccccc1C(=O)Nc1c[nH]c(=O)[nH]c1=O,-7,1,4,-6,88*,0
CCCCOc1ccc(C(=O)NC)cc1,-19,-8,22,-10,11,1
COC(=O)c1ccc(CSc2nnc(N)s2)cc1,-9,-35,21,-4,75*,2
